Test results taken from ChEMBL document CHEMBL5724801, “EUbOPEN Chemogenomics Library - Multiplex” (2024).
Values joined by “and” are separate entries in the source; they are usually repeats but may differ in a detail not shown here. Equal entries are not always repeated.

System: HEK-293T
Experiment: Multiplex assay against HEK293T
Type: toxicity, cell-based
Conditions: human
Method in brief: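 Cells were classed with CellPathfinder machine-learning gating, first as Hoechst high-intensity objects or normal cells, then (normal cells) as healthy, pyknosed or fragmented nuclei, and finally (pyknosed cells) as mitotic or apoptotic. Staining of live cells at seeding used Hoechst33342, BioTracker Green Microtubule Cytoskeleton Dye, MitoTracker Red and Annexin V Alexa Fluor 680, with imaging on a CQ1 microscope at 37°C and 5% CO2 after compound addition. Tubulin, mitochondrial-mass and membrane-permeability phenotypes are per cents of healthy-nucleus cells.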

[1] = 12 h, 1 µM, compound concentration 1 uM
[2] = 12 h, 10 µM, compound concentration 10 uM
[3] = 24 h, 1 µM, compound concentration 1 uM
[4] = 24 h, 10 µM, compound concentration 10 uM
[5] = 48 h, 1 µM, compound concentration 1 uM
[6] = 48 h, 10 µM, compound concentration 10 uM

Compound: OCCCNc1cc(-c2ccnc(Nc3cccc(Cl)c3)n2)ccn1
- Population Apoptotic (%) [1]: 66% and 65%
- Population Fragmented Nuclei (%) [1]: 9% and 8%
- Population Healthy Nuclei (%) [1]: 66% and 74%
- Population Hoechst High Intensity Objects (%) [1]: 14% and 11%
- Population Membrane Permeable-Phenotype (%) [1]: 0%
- Population Mitochondria Different-Phenotype (%) [1]: 82% and 88%
- Population Mitotic Cells (%) [1]: 33% and 34%
- Population Normal (%) [1]: 85% and 88%
- Population Pyknosed Nuclei (%) [1]: 24% and 16%
- Population Tubulin-Different-Phenotype (%) [1]: 75% and 57%
- Total Cell Count [1]: 204 and 173
- Population Apoptotic (%) [2]: 78% and 75%
- Population Fragmented Nuclei (%) [2]: 14%
- Population Healthy Nuclei (%) [2]: 55% and 67%
- Population Hoechst High Intensity Objects (%) [2]: 30% and 41%
- Population Membrane Permeable-Phenotype (%) [2]: 1% and 10%
- Population Mitochondria Different-Phenotype (%) [2]: 83% and 85%
- Population Mitotic Cells (%) [2]: 21% and 25%
- Population Normal (%) [2]: 69% and 58%
- Population Pyknosed Nuclei (%) [2]: 30% and 18%
- Population Tubulin-Different-Phenotype (%) [2]: 80% and 72%
- Total Cell Count [2]: 249 and 224
- Population Apoptotic (%) [3]: 91% and 77%
- Population Fragmented Nuclei (%) [3]: 10% and 13%
- Population Healthy Nuclei (%) [3]: 66% and 76%
- Population Hoechst High Intensity Objects (%) [3]: 14% and 15%
- Population Membrane Permeable-Phenotype (%) [3]: 0%
- Population Mitochondria Different-Phenotype (%) [3]: 80% and 86%
- Population Mitotic Cells (%) [3]: 8% and 22%
- Population Normal (%) [3]: 85% and 84%
- Population Pyknosed Nuclei (%) [3]: 22% and 10%
- Population Tubulin-Different-Phenotype (%) [3]: 61%
- Total Cell Count [3]: 228 and 202
- Population Apoptotic (%) [4]: 71% and 78%
- Population Fragmented Nuclei (%) [4]: 16% and 15%
- Population Healthy Nuclei (%) [4]: 44% and 54%
- Population Hoechst High Intensity Objects (%) [4]: 41% and 45%
- Population Membrane Permeable-Phenotype (%) [4]: 0% and 3%
- Population Mitochondria Different-Phenotype (%) [4]: 85% and 91%
- Population Mitotic Cells (%) [4]: 28% and 21%
- Population Normal (%) [4]: 58% and 54%
- Population Pyknosed Nuclei (%) [4]: 38% and 29%
- Population Tubulin-Different-Phenotype (%) [4]: 88% and 82%
- Total Cell Count [4]: 237 and 207
- Population Apoptotic (%) [5]: 82% and 61%
- Population Fragmented Nuclei (%) [5]: 12% and 17%
- Population Healthy Nuclei (%) [5]: 51% and 65%
- Population Hoechst High Intensity Objects (%) [5]: 18% and 21%
- Population Membrane Permeable-Phenotype (%) [5]: 1% and 0%
- Population Mitochondria Different-Phenotype (%) [5]: 88% and 84%
- Population Mitotic Cells (%) [5]: 17% and 38%
- Population Normal (%) [5]: 81% and 78%
- Population Pyknosed Nuclei (%) [5]: 35% and 17%
- Population Tubulin-Different-Phenotype (%) [5]: 68% and 59%
- Total Cell Count [5]: 232 and 193
- Population Apoptotic (%) [6]: 71% and 83%
- Population Fragmented Nuclei (%) [6]: 16% and 25%
- Population Healthy Nuclei (%) [6]: 46%
- Population Hoechst High Intensity Objects (%) [6]: 57% and 56%
- Population Membrane Permeable-Phenotype (%) [6]: 1% and 8%
- Population Mitochondria Different-Phenotype (%) [6]: 78% and 85%
- Population Mitotic Cells (%) [6]: 28% and 16%
- Population Normal (%) [6]: 42% and 43%
- Population Pyknosed Nuclei (%) [6]: 37% and 28%
- Population Tubulin-Different-Phenotype (%) [6]: 76% and 79%
- Total Cell Count [6]: 262 and 238

Compound: CN1CCN(c2nc3cc(C(F)(F)F)ccc3n3cccc23)CC1.O=C(O)/C=C\C(=O)O.O=C(O)/C=C\C(=O)O
- Population Apoptotic (%) [1]: 37% and 53%
- Population Fragmented Nuclei (%) [1]: 5% and 8%
- Population Healthy Nuclei (%) [1]: 80% and 77%
- Population Hoechst High Intensity Objects (%) [1]: 10% and 5%
- Population Membrane Permeable-Phenotype (%) [1]: 0%
- Population Mitochondria Different-Phenotype (%) [1]: 48% and 76%
- Population Mitotic Cells (%) [1]: 62% and 46%
- Population Normal (%) [1]: 89% and 94%
- Population Pyknosed Nuclei (%) [1]: 13% and 14%
- Population Tubulin-Different-Phenotype (%) [1]: 33% and 35%
- Total Cell Count [1]: 438 and 332
- Population Apoptotic (%) [2]: 68% and 64%
- Population Fragmented Nuclei (%) [2]: 7% and 5%
- Population Healthy Nuclei (%) [2]: 76%
- Population Hoechst High Intensity Objects (%) [2]: 14% and 9%
- Population Membrane Permeable-Phenotype (%) [2]: 0%
- Population Mitochondria Different-Phenotype (%) [2]: 73% and 89%
- Population Mitotic Cells (%) [2]: 31% and 35%
- Population Normal (%) [2]: 85% and 90%
- Population Pyknosed Nuclei (%) [2]: 15% and 18%
- Population Tubulin-Different-Phenotype (%) [2]: 64% and 66%
- Total Cell Count [2]: 396 and 286
- Population Apoptotic (%) [3]: 33% and 54%
- Population Fragmented Nuclei (%) [3]: 9% and 6%
- Population Healthy Nuclei (%) [3]: 81% and 83%
- Population Hoechst High Intensity Objects (%) [3]: 6%
- Population Membrane Permeable-Phenotype (%) [3]: 1% and 0%
- Population Mitochondria Different-Phenotype (%) [3]: 30% and 50%
- Population Mitotic Cells (%) [3]: 66% and 45%
- Population Normal (%) [3]: 93%
- Population Pyknosed Nuclei (%) [3]: 9% and 10%
- Population Tubulin-Different-Phenotype (%) [3]: 24% and 25%
- Total Cell Count [3]: 557 and 390
- Population Apoptotic (%) [4]: 41% and 63%
- Population Fragmented Nuclei (%) [4]: 8% and 10%
- Population Healthy Nuclei (%) [4]: 77% and 78%
- Population Hoechst High Intensity Objects (%) [4]: 9% and 7%
- Population Membrane Permeable-Phenotype (%) [4]: 0%
- Population Mitochondria Different-Phenotype (%) [4]: 65% and 79%
- Population Mitotic Cells (%) [4]: 58% and 36%
- Population Normal (%) [4]: 90% and 92%
- Population Pyknosed Nuclei (%) [4]: 13% and 10%
- Population Tubulin-Different-Phenotype (%) [4]: 62% and 58%
- Total Cell Count [4]: 490 and 378
- Population Apoptotic (%) [5]: 20% and 37%
- Population Fragmented Nuclei (%) [5]: 13%
- Population Healthy Nuclei (%) [5]: 78% and 79%
- Population Hoechst High Intensity Objects (%) [5]: 3% and 5%
- Population Membrane Permeable-Phenotype (%) [5]: 2% and 0%
- Population Mitochondria Different-Phenotype (%) [5]: 17% and 42%
- Population Mitotic Cells (%) [5]: 79% and 62%
- Population Normal (%) [5]: 96% and 94%
- Population Pyknosed Nuclei (%) [5]: 7%
- Population Tubulin-Different-Phenotype (%) [5]: 17% and 21%
- Total Cell Count [5]: 915 and 535
- Population Apoptotic (%) [6]: 50% and 52%
- Population Fragmented Nuclei (%) [6]: 15% and 11%
- Population Healthy Nuclei (%) [6]: 75% and 77%
- Population Hoechst High Intensity Objects (%) [6]: 10% and 12%
- Population Membrane Permeable-Phenotype (%) [6]: 2% and 0%
- Population Mitochondria Different-Phenotype (%) [6]: 41% and 65%
- Population Mitotic Cells (%) [6]: 50% and 47%
- Population Normal (%) [6]: 89% and 87%
- Population Pyknosed Nuclei (%) [6]: 8% and 10%
- Population Tubulin-Different-Phenotype (%) [6]: 44% and 56%
- Total Cell Count [6]: 672 and 472

Compound: CN(C)C(=O)Cn1cc(-c2ccc(-c3nnc4ccccn34)cc2)cn1
- Population Apoptotic (%) [1]: 31% and 43%
- Population Fragmented Nuclei (%) [1]: 7%
- Population Healthy Nuclei (%) [1]: 80% and 79%
- Population Hoechst High Intensity Objects (%) [1]: 9% and 10%
- Population Membrane Permeable-Phenotype (%) [1]: 0%
- Population Mitochondria Different-Phenotype (%) [1]: 40% and 59%
- Population Mitotic Cells (%) [1]: 68% and 56%
- Population Normal (%) [1]: 90% and 89%
- Population Pyknosed Nuclei (%) [1]: 11% and 12%
- Population Tubulin-Different-Phenotype (%) [1]: 32% and 27%
- Total Cell Count [1]: 432 and 337
- Population Apoptotic (%) [2]: 32% and 51%
- Population Fragmented Nuclei (%) [2]: 9% and 7%
- Population Healthy Nuclei (%) [2]: 76% and 80%
- Population Hoechst High Intensity Objects (%) [2]: 7% and 8%
- Population Membrane Permeable-Phenotype (%) [2]: 0%
- Population Mitochondria Different-Phenotype (%) [2]: 61% and 55%
- Population Mitotic Cells (%) [2]: 67% and 48%
- Population Normal (%) [2]: 92% and 91%
- Population Pyknosed Nuclei (%) [2]: 14% and 12%
- Population Tubulin-Different-Phenotype (%) [2]: 42% and 18%
- Total Cell Count [2]: 427 and 356
- Population Apoptotic (%) [3]: 27% and 46%
- Population Fragmented Nuclei (%) [3]: 10% and 9%
- Population Healthy Nuclei (%) [3]: 77% and 82%
- Population Hoechst High Intensity Objects (%) [3]: 6% and 7%
- Population Membrane Permeable-Phenotype (%) [3]: 0%
- Population Mitochondria Different-Phenotype (%) [3]: 28% and 44%
- Population Mitotic Cells (%) [3]: 72% and 53%
- Population Normal (%) [3]: 93% and 92%
- Population Pyknosed Nuclei (%) [3]: 12% and 7%
- Population Tubulin-Different-Phenotype (%) [3]: 22% and 18%
- Total Cell Count [3]: 595 and 447
- Population Apoptotic (%) [4]: 35% and 61%
- Population Fragmented Nuclei (%) [4]: 7% and 13%
- Population Healthy Nuclei (%) [4]: 78% and 79%
- Population Hoechst High Intensity Objects (%) [4]: 4% and 7%
- Population Membrane Permeable-Phenotype (%) [4]: 0%
- Population Mitochondria Different-Phenotype (%) [4]: 44% and 39%
- Population Mitotic Cells (%) [4]: 64% and 38%
- Population Normal (%) [4]: 95% and 92%
- Population Pyknosed Nuclei (%) [4]: 13% and 7%
- Population Tubulin-Different-Phenotype (%) [4]: 27% and 11%
- Total Cell Count [4]: 506 and 425
- Population Apoptotic (%) [5]: 18% and 32%
- Population Fragmented Nuclei (%) [5]: 11%
- Population Healthy Nuclei (%) [5]: 81% and 80%
- Population Hoechst High Intensity Objects (%) [5]: 3% and 4%
- Population Membrane Permeable-Phenotype (%) [5]: 0%
- Population Mitochondria Different-Phenotype (%) [5]: 20% and 22%
- Population Mitotic Cells (%) [5]: 81% and 67%
- Population Normal (%) [5]: 96% and 95%
- Population Pyknosed Nuclei (%) [5]: 6% and 7%
- Population Tubulin-Different-Phenotype (%) [5]: 13% and 12%
- Total Cell Count [5]: 946 and 572
- Population Apoptotic (%) [6]: 30% and 37%
- Population Fragmented Nuclei (%) [6]: 18% and 14%
- Population Healthy Nuclei (%) [6]: 74% and 79%
- Population Hoechst High Intensity Objects (%) [6]: 5% and 2%
- Population Membrane Permeable-Phenotype (%) [6]: 0%
- Population Mitochondria Different-Phenotype (%) [6]: 24% and 27%
- Population Mitotic Cells (%) [6]: 69% and 62%
- Population Normal (%) [6]: 94% and 97%
- Population Pyknosed Nuclei (%) [6]: 6% and 5%
- Population Tubulin-Different-Phenotype (%) [6]: 14% and 12%
- Total Cell Count [6]: 753 and 616
